In experiment [1] the test system is PC-3. Description: Cytotoxicity against human PC-3 cells assessed as reduction in cell viability incubated for 24 hrs by MTT assay. In kind it is functional, cell-based. The conditions noted are these: PC-3, 24 h. The gist of the method: (§1)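 MTT viability: cells seeded at 1 × 10^4/well, grown 24 h, then exposed to a concentration range of compound for 24 h. MTT (5 mg/mL stock) added for 3 h, formazan dissolved in DMSO, absorbance read at 540 nm.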
For orientation: Formazan colour is commonly taken as a measure of viable cells.

The subject of experiment [2] is MDA-MB-231. Briefly: Cytotoxicity against human MDA-MB-231 cells assessed as reduction in cell viability incubated for 24 hrs by MTT assay. In kind it is functional, cell-based. The conditions noted are these: MDA-MB-231, 24 h. In short, it runs like this: as §1
Experiment [3] deals with MCF7. Briefly: Cytotoxicity against human MCF7 cells assessed as reduction in cell viability incubated for 24 hrs by MTT assay. In kind it is functional, cell-based. The settings on record: MCF7, 24 h. The gist of the method: as §1
The subject of experiment [4] is HEK293. Briefly: Cytotoxicity against human HEK293 cells assessed as reduction in cell viability incubated for 24 hrs by MTT assay. In kind it is cell-based. The settings on record: HEK293, 24 h. The gist of the method:
as §1

Experiment [5] concerns the target Tubulin (Homo sapiens) (UniProt P68371+Q9H4B7+P0DPH7+P68366+Q13509+Q71U36+P04350+Q3ZCM7+P07437+P68363+Q9BQE3+Q6PEY2+Q13885+Q9BVA1+Q9BUF5). Briefly: Induction of tubulin polymerization (unknown origin) at 10 uM incubated for 1 hr by spectrometric analysis. Type of experiment: protein-complex assay.

Calls of active or inactive are those of the source. No cut-off for these calls is given here. Some results are limits rather than exact numbers.

For `COc1ccc2c(c1)c(Cc1ccc(O)cc1)c(-c1cc(OC)c(OC)c(OC)c1)n2Cc1ccc(O)cc1`, the IC50 in experiment [1], in experiment [2] and in experiment [3] was above 30 µM in each case.
`COc1ccc2[nH]c(-c3cc(OC)c(OC)c(OC)c3)cc2c1`: the IC50 in experiment [1], in experiment [2] and in experiment [3] was above 30 µM in each case.
Take `COc1ccc2c(c1)cc(-c1cc(OC)c(OC)c(OC)c1)n2Cc1ccc(OCCN2CCCC2)cc1`: the IC50 (usually the concentration that inhibits the measured activity by half) was determined as 6.03 µM in experiment [1], 12.4 µM in experiment [2] and 5.08 µM in experiment [3].
On to `CC/C(=C(\c1ccccc1)c1ccc(OCCN(C)C)cc1)c1ccccc1` [TAMOXIFEN], for which the IC50 in experiment [4] was found to be 22.4 µM; in experiment [1], 15.8 µM; in experiment [3], 8.42 µM.
In the case of `COc1ccc2c(c1)cc(-c1cc(OC)c(OC)c(OC)c1)n2Cc1ccccc1`, the concentration for half-maximal inhibition (IC50) in experiment [1], in experiment [2] and in experiment [3] was above 30 µM each time.
Regarding `COc1ccc2c(c1)cc(-c1cc(OC)c(OC)c(OC)c1)n2Cc1ccc(O)cc1`, the values for the IC50 in experiment [1], in experiment [2] and in experiment [3] were above 30 µM, 17.3 µM and above 30 µM, respectively.
Regarding `COc1ccc2c(c1)cc(-c1cc(OC)c(OC)c(OC)c1)n2Cc1ccc(OC(C)CN(C)C)cc1` (stereo unspecified), the IC50 in experiment [1] turned out to be 13.3 µM; in experiment [2] it was 10.6 µM; in experiment [3] it was 14.7 µM.
On to `CCOC(=O)COc1ccc(Cn2c(-c3cc(OC)c(OC)c(OC)c3)cc3cc(OC)ccc32)cc1`, for which the IC50 in experiment [1], in experiment [2] and in experiment [3] was above 30 µM throughout.
Turning to `COc1ccc(Cc2c(-c3cc(OC)c(OC)c(OC)c3)n(Cc3ccc(OC)cc3)c3ccc(OC)cc23)cc1`, the IC50 in experiment [1], in experiment [2] and in experiment [3] was above 30 µM throughout.
Regarding `COc1ccc2c(c1)cc(-c1cc(OC)c(OC)c(OC)c1)n2Cc1ccc(OCCN(C)C)cc1`, the half-maximal inhibitory concentration (IC50) in experiment [1] is 6.87 µM; in experiment [2] it was 7.84 µM; in experiment [3] it was 6.67 µM.
As to `CC(=O)O[C@H]1C(=O)[C@@]2(C)[C@H]([C@H](OC(=O)c3ccccc3)[C@]3(O)C[C@H](OC(=O)[C@H](O)[C@@H](NC(=O)c4ccccc4)c4ccccc4)C(C)=C1C3(C)C)[C@]1(OC(C)=O)CO[C@@H]1C[C@@H]2O` [PACLITAXEL], the outcome in experiment [5] was Active. In addition, the IC50 is 5.8 µM in experiment [4], 2.6 µM in experiment [1], 1.6 µM in experiment [2] and 0.48 µM in experiment [3].
`COc1ccc2c(c1)cc(-c1cc(OC)c(OC)c(OC)c1)n2Cc1ccc(OCCN2CCCCC2)cc1`: the 50% inhibitory concentration (IC50) in experiment [1] is 21.8 µM; in experiment [2] it was above 30 µM; in experiment [3] it was 21.6 µM.
For `COc1ccc2c(c1)c(Cc1ccc(OCCN3CCCC3)cc1)c(-c1cc(OC)c(OC)c(OC)c1)n2Cc1ccc(OCCN2CCCC2)cc1`, the IC50 is 7.48 µM in experiment [1], 9.45 µM in experiment [2] and 4.25 µM in experiment [3].
Consider `CCN(CC)CCOc1ccc(Cn2c(-c3cc(OC)c(OC)c(OC)c3)cc3cc(OC)ccc32)cc1`, for which the IC50 in experiment [1] amounted to 15 µM; in experiment [2], 13.2 µM; in experiment [3], 29.8 µM.
Consider `COc1ccc2c(c1)c(Cc1ccccc1)c(-c1cc(OC)c(OC)c(OC)c1)n2Cc1ccccc1`, for which the IC50 in experiment [1], in experiment [2] and in experiment [3] was above 30 µM throughout.
For the molecule `COc1ccc(Cn2c(-c3cc(OC)c(OC)c(OC)c3)cc3cc(OC)ccc32)cc1`, the half-inhibitory concentration (IC50) in experiment [1], in experiment [2] and in experiment [3] was above 30 µM throughout.
As to `COc1ccc2c(c1)cc(-c1cc(OC)c(OC)c(OC)c1)n2Cc1ccc(OCc2ccccc2)cc1`, the IC50 in experiment [1], in experiment [2] and in experiment [3] was above 30 µM throughout.
For `COc1ccc2c(c1)c(Cc1ccc(OCc3ccccc3)cc1)c(-c1cc(OC)c(OC)c(OC)c1)n2Cc1ccc(OCc2ccccc2)cc1`, the IC50 in experiment [1], in experiment [2] and in experiment [3] was above 30 µM throughout.

The values above are taken from ChEMBL document CHEMBL4811308, “Design, synthesis and broad spectrum antibreast cancer activity of diarylindoles via induction of apoptosis in aggressive breast cancer cells” (Bioorg Med Chem, 2021).
